Experimental data published in article PMC7931646 (The Journal of Experimental Medicine, 2021).
≈ marks a conversion by molar mass, not a printed value. Where two headings read alike, the source gives them in different places.

Tests used:
[1] = Liver microsomal stability, mouse; assay type: in vitro ADME; conditions: liver microsomes
Outline: (§1)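 Test compound at 1 µM was incubated for 30 min with liver microsomes at 1 mg/ml (human, rat or mouse). Result is percent of parent compound remaining.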

[2] = Kinetic solubility in simulated intestinal fluids; assay type: physicochemical; conditions: for FaSSIF dissolved compound concentration: FaSSIF pH 6.5, UV/Vis absorbance; for FeSSIF dissolved compound concentration: FeSSIF pH 5.8, UV/Vis absorbance
Outline: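 Dissolved test compound concentration in FaSSIF or FeSSIF simulated intestinal fluids, determined by UV/Vis absorbance.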

[3] = Plasma protein binding, equilibrium dialysis; assay type: in vitro ADME; conditions: mouse
Outline: (§2)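 Equilibrium dialysis of test compound in human, rat or mouse plasma against buffer across a semipermeable membrane. Compound concentrations in both compartments were measured by LC/MS, and percent bound was derived from them.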

[4] = tested on: S. typhimurium strains TA1535, TA1537, TA98, TA100 and E. coli strain WP2 (uvrA); assay: GLP Salmonella–Escherichia coli/microsome plate incorporation; assay type: cell-based, Salmonella typhimurium; conditions: S. typhimurium TA98 and TA100, only with Aroclor-induced rat liver S9; data not shown
Outline: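 GLP plate-incorporation mutagenicity test using S. typhimurium TA1535, TA1537, TA98 and TA100 and E. coli WP2 (uvrA). Each strain was run with and without a metabolic activation mix of Aroclor 1254–induced rat liver microsomes (S9). Read-out is revertant bacterial growth.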

[5] = tested on: S. typhimurium bacterial strains TA98, TA100, TA1535, TA1537; assay: Non-GLP screening; assay type: cell-based, Salmonella typhimurium; conditions: 5–100 µM, with and without Aroclor-induced rat liver S9
Outline: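 Non-GLP mini-Ames screen using S. typhimurium TA98, TA100, TA1535 and TA1537, with and without Aroclor-induced rat liver S9. Test article was applied at 5–100 µM. Read-out was bacterial growth from reversion of the histidine mutation.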

CYP450 1A2 = target: T1, CYP450 1A2 (Homo sapiens, UniProt P05177); assay: CYP450 inhibition, recombinant isoform; assay type: in vitro ADME
T1 sequence (P05177 1-516): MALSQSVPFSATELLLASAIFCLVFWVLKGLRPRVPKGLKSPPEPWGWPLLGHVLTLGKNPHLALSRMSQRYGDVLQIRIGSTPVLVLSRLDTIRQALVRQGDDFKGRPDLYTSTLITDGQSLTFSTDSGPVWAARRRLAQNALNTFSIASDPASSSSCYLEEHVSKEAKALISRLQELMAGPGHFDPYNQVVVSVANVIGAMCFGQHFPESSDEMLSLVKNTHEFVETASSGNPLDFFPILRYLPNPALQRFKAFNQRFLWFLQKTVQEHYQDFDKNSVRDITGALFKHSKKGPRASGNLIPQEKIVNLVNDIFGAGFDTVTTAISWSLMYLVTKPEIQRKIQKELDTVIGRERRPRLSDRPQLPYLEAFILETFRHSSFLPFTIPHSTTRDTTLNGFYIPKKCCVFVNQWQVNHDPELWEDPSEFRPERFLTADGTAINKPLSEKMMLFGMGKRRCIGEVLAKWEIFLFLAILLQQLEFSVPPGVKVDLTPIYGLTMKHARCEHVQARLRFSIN
Outline: (§3)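 Recombinant human CYP450 isoforms were incubated with isoform-specific probe substrates; for CYP3A4 these were midazolam and testosterone. Inhibition was quantified by LC-MS/MS analysis of probe-substrate turnover.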

CYP450 2C9 = CYP450 2C9 (Homo sapiens, UniProt P11712); assay: CYP450 inhibition, recombinant isoform; assay type: in vitro ADME
Sequence of CYP450 2C9 (P11712 whole entry, canonical isoform): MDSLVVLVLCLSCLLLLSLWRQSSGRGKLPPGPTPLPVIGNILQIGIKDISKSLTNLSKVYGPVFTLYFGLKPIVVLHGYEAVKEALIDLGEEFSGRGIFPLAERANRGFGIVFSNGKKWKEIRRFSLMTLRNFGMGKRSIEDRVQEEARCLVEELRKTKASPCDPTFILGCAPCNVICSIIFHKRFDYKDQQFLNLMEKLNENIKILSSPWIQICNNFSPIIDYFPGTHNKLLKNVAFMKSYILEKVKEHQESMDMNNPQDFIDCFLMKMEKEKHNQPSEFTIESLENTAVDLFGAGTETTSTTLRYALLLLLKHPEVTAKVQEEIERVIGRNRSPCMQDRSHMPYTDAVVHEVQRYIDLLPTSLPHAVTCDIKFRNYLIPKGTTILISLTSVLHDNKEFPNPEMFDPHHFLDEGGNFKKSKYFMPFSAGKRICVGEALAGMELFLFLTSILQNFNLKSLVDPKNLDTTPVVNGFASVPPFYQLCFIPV

[6] = Liver microsomal stability, human; assay type: in vitro ADME; conditions: liver microsomes
Outline: as §1

[7] = Plasma protein binding, equilibrium dialysis; assay type: in vitro ADME; conditions: rat
Outline: as §2

[8] = Liver microsomal stability, rat; assay type: in vitro ADME; conditions: liver microsomes
Outline: as §1

MDR1-MDCK permeability = assay type: in vitro ADME; conditions: dog
Outline: (§4)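 Transport across MDR1-MDCK cell monolayers. Apparent permeability was measured in the apical-to-basolateral direction (× 10−6 cm/s). Efflux ratio was calculated as Papp B-A / Papp A-B.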

P-glycoprotein (MDR1) = assay: MDR1-MDCK permeability; assay type: in vitro ADME; conditions: dog
Outline: as §4

[9] = Plasma protein binding, equilibrium dialysis; assay type: in vitro ADME; conditions: human
Outline: as §2

CYP450 2D6 = CYP450 2D6 (Homo sapiens, UniProt P10635); assay: CYP450 inhibition, recombinant isoform; assay type: in vitro ADME
Sequence of CYP450 2D6 (P10635 whole entry, canonical isoform): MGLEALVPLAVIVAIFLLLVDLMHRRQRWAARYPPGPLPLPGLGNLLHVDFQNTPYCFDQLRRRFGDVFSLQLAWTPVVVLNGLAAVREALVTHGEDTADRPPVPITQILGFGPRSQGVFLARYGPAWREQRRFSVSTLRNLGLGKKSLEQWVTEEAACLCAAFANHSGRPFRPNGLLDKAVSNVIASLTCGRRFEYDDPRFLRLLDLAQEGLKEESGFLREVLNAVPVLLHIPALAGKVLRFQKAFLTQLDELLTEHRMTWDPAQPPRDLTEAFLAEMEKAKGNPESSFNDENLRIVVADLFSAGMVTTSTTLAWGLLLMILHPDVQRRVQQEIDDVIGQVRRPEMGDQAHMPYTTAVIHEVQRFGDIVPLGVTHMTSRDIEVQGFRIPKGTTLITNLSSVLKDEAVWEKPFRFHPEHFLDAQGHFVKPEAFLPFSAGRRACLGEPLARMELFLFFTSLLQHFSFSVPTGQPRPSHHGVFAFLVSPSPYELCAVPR
Outline: as §3

CYP450 2C19 = CYP450 2C19 (Homo sapiens, UniProt P33261); assay: CYP450 inhibition, recombinant isoform; assay type: in vitro ADME
Sequence of CYP450 2C19 (P33261 whole entry, canonical isoform): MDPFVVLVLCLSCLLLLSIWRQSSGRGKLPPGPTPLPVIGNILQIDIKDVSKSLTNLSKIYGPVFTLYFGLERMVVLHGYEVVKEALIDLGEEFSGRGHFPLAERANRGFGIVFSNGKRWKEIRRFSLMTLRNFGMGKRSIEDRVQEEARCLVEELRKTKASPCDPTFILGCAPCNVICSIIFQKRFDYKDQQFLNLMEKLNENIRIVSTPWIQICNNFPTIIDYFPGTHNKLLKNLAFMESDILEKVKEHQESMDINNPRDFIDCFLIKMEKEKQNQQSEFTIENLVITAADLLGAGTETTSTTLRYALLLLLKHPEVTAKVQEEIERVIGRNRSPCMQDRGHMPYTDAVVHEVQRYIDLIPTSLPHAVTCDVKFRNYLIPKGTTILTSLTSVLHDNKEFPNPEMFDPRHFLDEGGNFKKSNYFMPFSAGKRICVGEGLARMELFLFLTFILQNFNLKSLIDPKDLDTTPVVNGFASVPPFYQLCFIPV
Outline: as §3

[10] = GLP 28-d IND-enabling safety/toxicology study of compound 1 in NHPs; assay type: in vivo, NHP; conditions: data not shown
[11] = GLP 28-d IND-enabling safety/toxicology study of compound 1 in rats; assay type: in vivo, rat; conditions: data not shown
[12] = Kinetic aqueous solubility, PBS pH 7.4; assay type: physicochemical; conditions: PBS buffer, pH 7.4, aqueous buffer, kinetic from dmso stock
Outline: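 Kinetic solubility in PBS at pH 7.4, read by UV/Vis absorbance and reported in micromolar.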

hERG channel = hERG channel (Homo sapiens, UniProt Q12809); assay: Patch-Xpress patch-clamp hERG assay in HEK-293 cells; assay type: cell-based
Sequence of hERG channel (Q12809 whole entry, canonical isoform): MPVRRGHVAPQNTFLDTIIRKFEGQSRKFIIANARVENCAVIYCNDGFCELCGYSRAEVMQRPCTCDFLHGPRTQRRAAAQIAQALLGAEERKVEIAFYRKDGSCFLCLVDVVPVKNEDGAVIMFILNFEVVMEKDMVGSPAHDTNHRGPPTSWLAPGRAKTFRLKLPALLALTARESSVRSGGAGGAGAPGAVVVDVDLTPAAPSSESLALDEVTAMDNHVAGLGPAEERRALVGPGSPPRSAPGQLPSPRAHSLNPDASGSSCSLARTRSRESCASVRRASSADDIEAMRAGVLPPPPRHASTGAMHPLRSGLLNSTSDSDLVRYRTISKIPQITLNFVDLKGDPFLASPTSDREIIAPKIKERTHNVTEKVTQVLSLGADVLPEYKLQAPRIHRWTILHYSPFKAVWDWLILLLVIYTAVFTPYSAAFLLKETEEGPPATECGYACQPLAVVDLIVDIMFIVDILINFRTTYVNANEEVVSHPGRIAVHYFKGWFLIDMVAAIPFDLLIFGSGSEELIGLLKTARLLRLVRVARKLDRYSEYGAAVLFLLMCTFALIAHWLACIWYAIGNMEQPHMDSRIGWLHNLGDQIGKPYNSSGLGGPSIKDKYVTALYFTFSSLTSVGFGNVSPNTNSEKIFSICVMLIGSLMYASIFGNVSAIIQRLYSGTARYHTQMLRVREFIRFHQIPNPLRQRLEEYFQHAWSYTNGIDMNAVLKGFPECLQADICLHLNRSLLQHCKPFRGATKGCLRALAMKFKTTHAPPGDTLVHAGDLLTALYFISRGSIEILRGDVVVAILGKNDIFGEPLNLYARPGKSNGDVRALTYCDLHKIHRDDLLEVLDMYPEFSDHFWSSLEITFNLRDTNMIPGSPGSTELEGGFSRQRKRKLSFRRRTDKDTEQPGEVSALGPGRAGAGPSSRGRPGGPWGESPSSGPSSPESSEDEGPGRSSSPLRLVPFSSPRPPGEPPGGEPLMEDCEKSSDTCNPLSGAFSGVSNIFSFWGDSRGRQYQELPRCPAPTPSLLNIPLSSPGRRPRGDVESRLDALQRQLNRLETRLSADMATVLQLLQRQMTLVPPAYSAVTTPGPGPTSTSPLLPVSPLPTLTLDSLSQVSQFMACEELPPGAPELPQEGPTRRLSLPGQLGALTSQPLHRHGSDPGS

CYP450 3A4 = CYP450 3A4 (Homo sapiens, UniProt P08684); assay: CYP450 inhibition, recombinant isoform; assay type: in vitro ADME
Sequence of CYP450 3A4 (P08684 whole entry, canonical isoform): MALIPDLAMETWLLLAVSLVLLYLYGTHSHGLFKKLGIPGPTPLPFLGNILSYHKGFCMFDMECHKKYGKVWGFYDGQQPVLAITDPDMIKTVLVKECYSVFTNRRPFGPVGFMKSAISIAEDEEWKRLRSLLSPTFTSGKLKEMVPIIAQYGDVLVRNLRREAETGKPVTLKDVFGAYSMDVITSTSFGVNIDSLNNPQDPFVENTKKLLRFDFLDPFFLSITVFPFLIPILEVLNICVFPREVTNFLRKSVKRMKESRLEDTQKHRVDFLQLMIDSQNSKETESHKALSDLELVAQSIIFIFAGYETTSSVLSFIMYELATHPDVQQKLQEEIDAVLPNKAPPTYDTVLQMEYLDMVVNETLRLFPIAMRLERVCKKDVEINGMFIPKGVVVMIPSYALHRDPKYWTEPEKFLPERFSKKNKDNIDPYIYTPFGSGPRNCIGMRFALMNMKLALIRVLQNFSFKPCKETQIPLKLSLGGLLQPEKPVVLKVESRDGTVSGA
Outline: as §3

[13] = ref Green et al., 2009; cited from earlier work
γ-secretase = conditions: ref Green et al., 2009; cited from earlier work
plasma Aβ42 = conditions: human, 250 mg, SAD study; ref Yu et al., 2014; cited from earlier work
CSF Aβ42 and Aβ40 = conditions: human, 200 mg, ref Soares et al., 2016, cited from earlier work
CSF Aβ42 = conditions: human, ref Ahn et al., 2020, cited from earlier work; for CSF Aβ42 levels lowered: MAD study
[14] = CYP450 IC50 3A4 (m), probe substrate midazolam

Row | SMILES | remaining at 0.5 h, 1 µM [1] | FaSSIF dissolved compound concentration [2] | FeSSIF dissolved compound concentration [2] | fraction unbound [3] | Ames [5] | IC50 (CYP450 1A2) | IC50 (CYP450 2C9) | remaining at 0.5 h, 1 µM [6] | fraction unbound [7] | remaining at 0.5 h, 1 µM [8] | Papp A→B (MDR1-MDCK permeability) | efflux ratio (P-glycoprotein (MDR1)) | fraction unbound [9] | IC50 (CYP450 2D6) | IC50 (CYP450 2C19) | solubility kinetic [12] | IC50 (hERG channel) | IC50 (CYP450 3A4) | IC50 (CYP450 3A4; [14]) | further results
1 | COc1nc(-c2cc(C)c(N[C@@H](C)c3ccc(F)cc3)nn2)ccc1-n1cnc(C)c1 [Compound 1, (S)-N-(1-(4-fluorophenyl)ethyl)-6-(6-methoxy-5-(4-methyl-1H-imidazol-1-yl)pyridin-2-yl)-4-methylpyridazin-3-amine] | 76% | >100/ >100 | >100/ >100 | 0.002 | Positive | 37 µM | 1.3 µM | 78% | 0.001 | 84% | 37.2 ×10⁻⁶ cm/s | 0.9 | 0.004 | 4.7 µM | 6.9 µM | 6.6 µM (≈ 2.76 µg/mL) | 6.2 µM | 8.9 µM | 14 µM | Ames assay results [4]: highly variable; finding in GLP 28-d IND-enabling study in NHPs [10]: evidence of corrected QT interval prolongation; finding in GLP 28-d IND-enabling study in rat [11]: potentially mutagenic metabolite(s)
2 | C[C@@H](C(=O)O)c1ccc(-c2ccccc2)c(F)c1 [R-flurbiprofen] | – | – | – | – | – | – | – | – | – | – | – | – | – | – | – | – | – | – | – | efficacy in phase 3 human trials [13]: did not show efficacy; in vitro GSM activity (γ-secretase): weak
3 | COc1nc(/C=C/c2nc3n(n2)CCC[C@H]3c2ccccc2C(F)(F)F)ccc1-n1cnc(C)c1 [E2212] | – | – | – | – | – | – | – | – | – | – | – | – | – | – | – | – | – | – | – | maximal lowering of plasma Aβ42 levels (AUC0–24 h) (plasma Aβ42): 44.1%
4 | COc1nc(-c2cc(C)c(N[C@@H](C)c3c(F)cc(F)cc3F)nn2)ccc1-n1cnc(C)c1 [Compound 3, (S)-6-(6-methoxy-5-(4-methyl-1H-imidazol-1-yl)pyridin-2-yl)-4-methyl-N-(1-(2,4,6-trifluorophenyl)ethyl)pyridazin-3-amine] | 100% | 79 | 82 | 0.003 | Negative | 3.6 µM | 1.3 µM | 100% | 0.003 | 100% | 30.2 ×10⁻⁶ cm/s | 1.1 | 0.003 | 20 µM | 13 µM | < 1.3 µM | 3.1 µM | 17 µM | 19 µM | CYP450 2C9 IC50 relative to Aβ42 IC50 (CYP450 2C9): over 200 fold; safety margin between Aβ42 IC50 and hERG IC20 (hERG channel): > 100 fold; IC20 (hERG channel; human, HEK-293 cells expressing hERG): 1 µM
5 | CNc1nc(Nc2ccc(-n3cnc(C)n3)c(OC)c2)nc2c1CC[C@H]2c1ccc(F)cc1 [BMS-932481] | – | – | – | – | – | – | – | – | – | – | – | – | – | – | – | – | – | – | – | maximal lowering of CSF Aβ40 levels (CSF Aβ42 and Aβ40; 2-wk MAD study): 74%; maximal lowering of CSF Aβ42 levels (CSF Aβ42 and Aβ40; 2-wk MAD study): 77%; stage 3 elevations in alanine amino transferase (CSF Aβ42 and Aβ40): two of six subjects
6 | Cc1cn(-c2ccc3n(c2=O)CCN([C@@H](C)[C@@H]2CC[C@H](c4cc(F)c(Cl)cc4C(F)(F)F)O2)C3=O)cn1 [PF-06648671] | – | – | – | – | – | – | – | – | – | – | – | – | – | – | – | – | – | – | – | CSF Aβ42 levels lowered (CSF Aβ42; 100 mg): 44%; CSF Aβ42 levels lowered (CSF Aβ42; 200 mg): 59%; CSF Aβ42 levels lowered (CSF Aβ42; 360 mg): 65%; safety profile (CSF Aβ42; up to 360 mg qd for 14 d): good safety profile
